Measured values as given in paper PMC12393906 (Molecular Therapy, 2025).

What was measured:
Ero1α/β-null platelets [1] = type: cell-based, mouse
Procedure, shortened: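 Washed mouse platelets (2 × 10^8/mL in HEPES-Tyrode; C57BL/6 or Ero1α/β-null) were pretreated 20 min at 37°C with 0.1% DMSO vehicle or test compound. Agonist was added for 5 min at 37°C. Cells were stained 15 min with labelled anti-P-selectin or JON/A (activated αIIbβ3) and read by flow cytometry as geometric mean fluorescence intensity.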

[2] = at concentrations required to reduce ERO1α activity; cited from earlier work
mouse platelets [3] = test: Ca2+ mobilization; type: cell-based; conditions: thrombin, A23187 or thapsigargin
Procedure, shortened: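 Mouse platelets were preincubated 20 min with vehicle (0.1% DMSO) or test compound, then loaded with FLIPR Ca2+ 5 dye for 30 min at 37°C in the dark. Release was triggered by 0.02 U/mL thrombin, 0.5 μM A23187 or 5 μM thapsigargin, and influx by adding 2 mM CaCl2. Fluorescence was read at ex 485/em 525 nm and reported as area under the curve (RFU).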

C57BL/6 mice [4] = test: Intravital microscopy, laser-induced cremaster arteriolar injury; type: in vivo, mouse; conditions: iv 0.3 μg/g BW 10 min before IVM
Procedure, shortened: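 Male mice (8–12 weeks) were anaesthetised with ketamine/xylazine ip. The cremaster was exteriorised and superfused with 37°C bicarbonate-buffered saline. Vehicle (1% DMSO) or test compound (0.3 μg/g BW) was given iv, and 10 min later DyLight 649 anti-CD42c (0.1 μg/g BW) was given. Laser ablation injured 3–4 arterioles per mouse. Median integrated platelet fluorescence was tracked over time, using […] per group.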

Recombinant human ERO1α = target: T1, Recombinant human ERO1α (Homo sapiens, UniProt Q96HE7); test: fluorescence-based ERO1α activity assay; type: biochemical; conditions: read-out: IC50 (ERO1α activity); mean ± SD, n = 3
T1 sequence (Q96HE7 24-468): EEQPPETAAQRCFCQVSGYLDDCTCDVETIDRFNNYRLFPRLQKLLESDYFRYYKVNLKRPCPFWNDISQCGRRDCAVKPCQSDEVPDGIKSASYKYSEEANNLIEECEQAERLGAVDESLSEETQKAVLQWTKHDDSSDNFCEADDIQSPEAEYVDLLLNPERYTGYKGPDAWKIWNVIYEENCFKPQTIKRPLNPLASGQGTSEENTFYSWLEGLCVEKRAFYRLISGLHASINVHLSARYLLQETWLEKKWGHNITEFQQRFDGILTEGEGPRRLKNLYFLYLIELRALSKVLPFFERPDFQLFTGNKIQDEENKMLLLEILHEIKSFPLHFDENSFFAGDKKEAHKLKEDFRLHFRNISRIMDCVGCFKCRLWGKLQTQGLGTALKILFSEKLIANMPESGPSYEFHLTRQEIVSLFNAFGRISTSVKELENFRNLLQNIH

human platelets = test: Platelet aggregation assay and ATP secretion; type: cell-based; conditions: 1 μM; 0.015 U/ml thrombin or 0.05 µg/ml CRP
Procedure, shortened: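 Washed human platelets, isolated from ACD blood with PGE1 washes and resuspended in HEPES-Tyrode, were pretreated 20 min at 37°C with 0.1% DMSO vehicle or test compound. After agonist addition, aggregation and ATP secretion were recorded in a lumi-aggregometer at 37°C, stirring at 1,000 rpm.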

mouse platelets [5] = test: CCL5/RANTES in platelet releasates; type: cell-based
Procedure, shortened: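 Washed mouse platelets (5 × 10^8 cells/mL) were pretreated 20 min at 37°C with 0.1% DMSO vehicle or test compound. They were then stimulated 10 min with 0.01 U/mL thrombin or 0.05 μg/mL CRP. CCL5/RANTES in the collected supernatant was quantified by ELISA.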

C57BL/6 mice [6] = test: Tail bleeding time and hemoglobin content; type: in vivo, mouse; conditions: iv 0.3 μg/g BW
C57BL/6 mice [7] = test: tMCAO-induced ischemic stroke; type: in vivo, mouse; conditions: iv 0.3 μg/g BW after 1 h tMCAO; 23 h reperfusion
Procedure, shortened: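 Male mice, 10–12 weeks, were anaesthetised with 1.2%–1.5% isoflurane in oxygen and given buprenorphine-ER 0.1 μg/g ip. After 1 h MCA occlusion the filament was withdrawn to restore flow. Vehicle (1% DMSO) or test compound was then given iv. After 23 h reperfusion, Bederson score, grip strength and infarct volume were assessed.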

mouse platelets [8] = test: Platelet aggregation assay and ATP secretion; type: cell-based
Procedure, shortened: (§1)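 Washed mouse platelets (WT control, C57BL/6 or Ero1α/β-null) were pretreated 20 min at 37°C with 0.1% DMSO vehicle or test compound. After agonist addition, aggregation and ATP secretion were recorded together in a lumi-aggregometer at 37°C with stirring at 1,000 rpm.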

mouse platelets [9] = test: Detection of intracellular ROS; type: cell-based; conditions: 5 μM
Procedure, shortened: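 Platelets from C57BL/6, WT control or Ero1α/β CKO mice were pretreated 20 min at 37°C with or without 0.1% DMSO vehicle or test compound. They were loaded with 1 μM DCF for 10 min, then stimulated 5 min with thrombin or CRP, or left unstimulated. DCF fluorescence was read by flow cytometry.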

C57BL/6 mice [10] = test: Complete blood counts after intravenous injection; type: in vivo, mouse; conditions: iv 0.3 μg/g BW; 10 min and 8 h after injection
pancreatic islet cells = test: Glucose-stimulated insulin secretion and insulin content; type: cell-based, mouse; conditions: 1 or 5 μM; high glucose (16.7 mM)
Procedure, shortened: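 Islets were isolated by bile-duct perfusion of type V collagenase (0.45 mg/mL), handpicked and cultured overnight in RPMI/10% FCS. They were exposed 3 h in KRBH (pH 7.4) to 2.8 mM or 16.7 mM glucose, ± vehicle (0.1% DMSO) or 1 or 5 μM test compound. Ten islets per group then had 1 h in low glucose, then 1 h at 37°C under the same conditions, in technical duplicates. Supernatant insulin and acid-ethanol-extracted content were measured by ELISA.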

Ero1α/β-null platelets [11] = test: Platelet aggregation and ATP secretion in knockout platelets; type: cell-based, mouse
Procedure, shortened: as §1

[12] = 1 or 2.5 μM, 0.015 U/mL thrombin or 0.05 μg/mL CRP

Compound: O=C(O)c1cc(N2N=C(C(F)(F)F)/C(=C/c3ccc(-c4ccccc4)o3)C2=O)ccc1Cl [EN460]
- P-selectin exposure and αIIbβ3 integrin activation in resting platelets (Ero1α/β-null platelets [1]; M6766 5 μM, EN460 2.5 μM, no agonist): appeared to increase the levels of these surface markers
- agonist-induced P-selectin exposure and αIIbβ3 integrin activation (Ero1α/β-null platelets [1]; various concentrations, 0.01 U/mL thrombin, 0.025 μg/mL CRP): significantly reduced
- thiol reactivity [2]: exhibits thiol reactivity
- Ca2+ release and influx (mouse platelets [3]; 0.25 or 0.5 μM): no or minimal inhibition
- Ca2+ release and influx (mouse platelets [3]; 1 or 2.5 μM): significantly reduced both Ca^2+ release and influx
- initial platelet adhesion at sites of laser injury (C57BL/6 mice [4]): without affecting initial platelet adhesion
- platelet accumulation at sites of laser injury (C57BL/6 mice [4]): significantly inhibited platelet accumulation
- IC50 (Recombinant human ERO1α): 5.5 ± 1.6 µM
- platelet aggregation and ATP secretion (human platelets): had no effect
- CCL5 secretion in resting and activated platelets (mouse platelets [5]; 5 μM): appeared to increase CCL5 secretion
- CCL5 secretion from activated platelets (mouse platelets [5]; various concentrations (1-5 μM), thrombin): inhibits CCL5 secretion
- tail bleeding times and blood loss (C57BL/6 mice [6]): did not prolong tail bleeding times or increase blood loss
- Bederson score (C57BL/6 mice [7]): decreased the Bederson score
- grip strength (C57BL/6 mice [7]): increased grip strength
- infarct volume (C57BL/6 mice [7]): significantly reduced infarct volume
- ATP secretion (mouse platelets [8]; 1 μM, 0.5 µM U46619): without affecting ATP secretion
- platelet aggregation (mouse platelets [8]; 1 μM, 0.5 µM U46619): completely inhibited U46619-induced platelet aggregation
- platelet aggregation and ATP secretion (mouse platelets [8]; 5 μM, 0.5 µM U46619): abolished both responses
- platelet aggregation and ATP secretion (mouse platelets [8]; 5 μM, 0.015 U/mL thrombin or 0.05 μg/mL CRP): markedly inhibited platelet aggregation and ATP secretion
- platelet aggregation and ATP secretion (mouse platelets [8]; 1-5 µM, 0.5 µM A23187): also inhibited platelet aggregation and ATP secretion
- platelet aggregation and ATP secretion (mouse platelets [8]; 1-5 µM, high concentration of thrombin (0.1 U/ml)): significantly inhibited both responses
- ATP secretion (mouse platelets [8]; [12]): had no effect on ATP secretion
- platelet aggregation (mouse platelets [8]; [12]): significantly inhibited aggregation
- platelet aggregation and ATP secretion (mouse platelets [8]; 2.5 or 5 μM, high concentration of CRP (0.2 µg/ml)): significantly inhibited both responses
- agonist-induced DCF signal (ROS) (mouse platelets [9]; after thrombin): reduced the signal
- ROS production in resting platelets (mouse platelets [9]; no agonist): moderately increased ROS production
- complete blood counts (CBCs) (C57BL/6 mice [10]): did not alter CBCs
- insulin secretion or content (pancreatic islet cells): did not reduce insulin secretion or content
- ATP secretion (Ero1α/β-null platelets [11]; 2.5 μM, 0.015 U/mL thrombin): not ATP secretion
- thrombin-induced aggregation (Ero1α/β-null platelets [11]; 2.5 μM, 0.015 U/mL thrombin): markedly inhibited thrombin-induced aggregation
- thrombin-stimulated aggregation and ATP secretion (Ero1α/β-null platelets [11]; 5 μM, 0.015 U/ml thrombin): significantly inhibited both responses
